Active and inactive are the calls of the source. The calls are words filed in the database; no cut-off is given here.
What was measured:
Bacillus subtilis [1] = experiment: Antimicrobial activity against Bacillus subtilis assessed as growth inhibition at 91 ug/ml after 24 hrs by spectrophotometry; format: functional; conditions: read-out: GI
Procedure, shortened: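 Primary screen of Bacillus subtilis growth in the presence of test compound at 91 µg/mL.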

L1210 (Mus musculus) [2] = experiment: Potentiation of mitomycin C-induced antitumor activity against mouse L1210 cells allografted in BDF1 mouse administered ip on days 2 to 6 post challenge relative to control
Bacillus subtilis [3] = experiment: Antimicrobial activity against Bacillus subtilis assessed as growth inhibition at 75 ug/ml after 24 hrs by spectrophotometry; format: functional; conditions: read-out: GI
Pseudomonas fluorescens [4] = experiment: Antimicrobial activity against Pseudomonas fluorescens assessed as growth inhibition at 75 ug/ml after 24 hrs by spectrophotometry; format: functional; conditions: read-out: GI
L1210 (Mus musculus) [5] = experiment: Potentiation of actinomycin D-induced antitumor activity against mouse L1210 cells allografted in BDF1 mouse administered ip on days 2 to 6 post challenge relative to control
KB [6] = experiment: Cytotoxicity against human KB cells assessed as growth inhibition at 12.5 ug/ml after 24 hrs by crystal violet staining method; format: functional; conditions: read-out: GI
Pseudomonas fluorescens [7] = experiment: Antimicrobial activity against Pseudomonas fluorescens assessed as growth inhibition at 91 ug/ml after 24 hrs by spectrophotometry; format: functional; conditions: read-out: GI
Bacillus subtilis [8] = experiment: Antimicrobial activity against Bacillus subtilis assessed as growth inhibition after 24 hrs by spectrophotometry; format: functional, organism-based
KB [9] = experiment: Cytotoxicity against human KB cells assessed as growth inhibition after 24 hrs by crystal violet staining method; format: functional, cell-based
Pseudomonas fluorescens [10] = experiment: Antimicrobial activity against Pseudomonas fluorescens assessed as growth inhibition after 24 hrs by spectrophotometry; format: functional, organism-based
KB [11] = experiment: Cytotoxicity against human KB cells assessed as growth inhibition at 50 ug/ml after 24 hrs by crystal violet staining method; format: functional; conditions: read-out: GI

Row | Structure (SMILES) | inhibition of growth at 91 µg/mL (Bacillus subtilis [1]) [%] | inhibition of growth at 91 µg/mL (Pseudomonas fluorescens [7]) [%] | other results
1 | O=S1(=O)Cc2cnoc2-c2ccccc21 | 0 | – | –
2 | c1ccc2c(c1)SCc1cn[nH]c1-2 | – | – | T/C (L1210 (Mus musculus) [2]): 10%; inhibition of growth at 75 µg/mL (Bacillus subtilis [3]): 100%; inhibition of growth at 75 µg/mL (Pseudomonas fluorescens [4]): 0%; Activity (L1210 (Mus musculus) [5]): inactive; inhibition of growth at 12.5 µg/mL (KB [6]): 28%
3 | O=c1[nH]n(-c2ccccc2)c2c1CSCC2 | 0 | 0 | –
4 | O=C1NN=C2CCSCC12 (centres undefined) | 0 | 0 | –
5 | c1n[nH]c2c1CSCC2 | 0 | 0 | –
6 | c1ccc(-n2ncc3c2-c2ccccc2SC3)cc1 | – | – | growth inhibition (GI) (Bacillus subtilis [8]): inactive; growth inhibition (GI) (KB [9]): inactive; growth inhibition (GI) (Pseudomonas fluorescens [10]): inactive
7 | O=S1(=O)Cc2c[n+]([O-])n(-c3ccccc3)c2-c2ccccc21 | 0 | 0 | –
8 | c1ccc2c(c1)SCc1cnoc1-2 | 100 | 0 | inhibition of growth at 50 µg/mL (KB [11]): 100%
9 | O=S1(=O)Cc2cn[nH]c2-c2ccccc21 | 0 | – | –
10 | O=C1CCS(=O)(=O)c2ccccc21 | 100 | 0 | inhibition of growth at 50 µg/mL (KB [11]): 17%

From ChEMBL document CHEMBL3243970, “Synthesis and biological activity of some derivatives of thiochroman-4-one and tetrahydrothiapyran-4-one” (1977)
